Assay results: ChEMBL document CHEMBL1949580, “Multi-component synthesis and in vitro and in vivo anticancer activity of novel arylmethylene bis-isoxazolo[4,5-b]pyridine-N-oxides” (Eur J Med Chem, 2012)
Converted amounts (≈) assume the structure as drawn.

Columns and labels:
HeLa = experiment: Cytotoxicity against human HeLa cells after 48 hrs by MTT assay; assay type: functional, cell-based
Method in brief: (§1)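 Cells in medium with 10% FBS, 5% CO₂, 37 °C, seeded from a 1 × 10⁵ cells/mL suspension. Test solutions from DMSO stocks (final <1% DMSO) added after 24 h. Exposure 48 h, then MTT 2.5 mg/mL for 2 h, formazan dissolved in DMSO, read at 490 nm. IC₅₀ is 50% OD reduction versus untreated, from dose-response curves. Mean of three independent determinations.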

[1] = Cytotoxicity against […] after 48 hrs by MTT assay; assay type: functional, cell-based; details: Mus musculus, Ehrlich; method in brief: as §1
MCF7 = experiment: Cytotoxicity against human MCF7 cells after 48 hrs by MTT assay; assay type: functional, cell-based; details: MCF7, 48 h; method in brief: as §1
[2] = Antitumor activity against […] xenografted in Swiss albino mouse liquid tumor model assessed as change in body weight at 5 mg/kg, ip qd for 9 days measured after 14 days (reference value: 12.2 +/- 0.75 g); assay type: functional, Ehrlich; details: route intraperitoneal
Method in brief: (§2)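 EAC cells (0.2 mL of 2 × 10⁶ cells/mouse) injected ip on day 0. Daily ip dosing began 24 h later. Ten mice per group. Tumor volume, packed cell volume and viable tumor cell count read by Trypan blue method, alongside body weight. Values are mean ± SEM versus tumor control. Cisplatin 5 mg/kg served as the positive control.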

[3] = Anticancer activity against […] xenografted in Swiss albino mouse liquid tumor model assessed as host survival at 5 mg/kg, ip qd for 9 days (reference value: 13.7 +/- 0.03 days); assay type: functional, Ehrlich; details: route intraperitoneal
Mus musculus [4] = experiment: Toxicity in human EAC cells xenografted Swiss albino mouse liquid tumor model assessed as change hemoglobin level at 5 mg/kg, ip qd for 9 days (reference value: 5.75 +/- 0.655 mg); assay type: organism-based, Ehrlich; design: dose 5 mg/kg, route intraperitoneal; details: in vivo, 216 h
[5] = Anticancer activity against […] xenografted in Swiss albino mouse liquid tumor model assessed as increase in host lifespan at 5 mg/kg, ip qd for 9 days measured after 14 days; assay type: functional, Ehrlich; details: route intraperitoneal
[6] = Anticancer activity against […] xenografted in Swiss albino mouse liquid tumor model assessed as tumor volume at 5 mg/kg, ip qd for 9 days measured after 14 days (reference value: 12.1 +/- 0.89 mL); assay type: functional, Ehrlich; details: route intraperitoneal; method in brief: as §2
[7] = Anticancer activity against […] xenografted in Swiss albino mouse liquid tumor model assessed as packed cell volume at 5 mg/kg, ip qd for 9 days measured after 14 days by trypan blue staining (reference value: 2.75 +/- 0.49 mm); assay type: functional, Ehrlich; details: route intraperitoneal; method in brief: as §2
[8] = Anticancer activity against […] xenografted in Swiss albino mouse liquid tumor model assessed as viable tumor cells per 10^7 cells at 5 mg/kg, ip qd for 9 days measured after 14 days by trypan blue staining (reference value: 6.39 +/- 0.51 10^7/mL); assay type: functional, Ehrlich; details: route intraperitoneal; method in brief: as §2
[9] = Antitumor activity against […] xenografted in Swiss albino mouse liquid tumor model assessed as change in body weight at 10 mg/kg, ip qd for 9 days measured after 14 days (reference value: 12.2 +/- 0.75 g); assay type: functional, Ehrlich; details: route intraperitoneal; method in brief: as §2
[10] = Anticancer activity against […] xenografted in Swiss albino mouse liquid tumor model assessed as host survival at 10 mg/kg, ip qd for 9 days (reference value: 13.7 +/- 0.03 days); assay type: functional, Ehrlich; details: route intraperitoneal
Mus musculus [11] = experiment: Toxicity in […] xenografted Swiss albino mouse liquid tumor model assessed as change hemoglobin level at 10 mg/kg, ip qd for 9 days (reference value: 5.75 +/- 0.655 mg); assay type: organism-based, Ehrlich; design: dose 10 mg/kg, route intraperitoneal; details: in vivo, 216 h
[12] = Anticancer activity against […] xenografted in Swiss albino mouse liquid tumor model assessed as increase in host lifespan at 10 mg/kg, ip qd for 9 days measured after 14 days; assay type: functional, Ehrlich; details: route intraperitoneal
[13] = Anticancer activity against […] xenografted in Swiss albino mouse liquid tumor model assessed as tumor volume at 10 mg/kg, ip qd for 9 days measured after 14 days (reference value: 12.1 +/- 0.89 mL); assay type: functional, Ehrlich; details: route intraperitoneal; method in brief: as §2
[14] = Anticancer activity against […] xenografted in Swiss albino mouse liquid tumor model assessed as packed cell volume at 10 mg/kg, ip qd for 9 days measured after 14 days by trypan blue staining (reference value: 2.75 +/- 0.49 mm); assay type: functional, Ehrlich; details: route intraperitoneal; method in brief: as §2
[15] = Anticancer activity against […] xenografted in Swiss albino mouse liquid tumor model assessed as viable tumor cells per 10^7 cells at 10 mg/kg, ip qd for 9 days measured after 14 days by trypan blue staining (reference value: 6.39 +/- 0.51 10^7/mL); assay type: functional, Ehrlich; details: route intraperitoneal; method in brief: as §2
Mus musculus [16] = experiment: Toxicity in human EAC cells xenografted Swiss albino mouse liquid tumor model assessed as change in RBC cell count at 5 mg/kg, ip qd for 9 days (reference value: 2.74 +/- 0.081 million/mm3); assay type: organism-based, Ehrlich; design: dose 5 mg/kg, route intraperitoneal; details: in vivo, 216 h
Mus musculus [17] = experiment: Toxicity in […] xenografted Swiss albino mouse liquid tumor model assessed as change WBC cell count at 5 mg/kg, ip qd for 9 days (reference value: 20.6 +/- 0.545 10^3/mm3); assay type: organism-based, Ehrlich; design: dose 5 mg/kg, route intraperitoneal; details: in vivo, 216 h
Mus musculus [18] = experiment: Toxicity in human EAC cells xenografted Swiss albino mouse liquid tumor model assessed as change in RBC cell count at 10 mg/kg, ip qd for 9 days (reference value: 2.74 +/- 0.081 million/mm3); assay type: organism-based, Ehrlich; design: dose 10 mg/kg, route intraperitoneal; details: in vivo, 216 h
Mus musculus [19] = experiment: Toxicity in […] xenografted Swiss albino mouse liquid tumor model assessed as change WBC cell count at 10 mg/kg, ip qd for 9 days (reference value: 20.6 +/- 0.545 10^3/mm3); assay type: organism-based, Ehrlich; design: dose 10 mg/kg, route intraperitoneal; details: in vivo, 216 h
Mus musculus [20] = experiment: Toxicity in human EAC cells xenografted Swiss albino mouse liquid tumor model assessed as change in lymphocyte cell count at 5 mg/kg, ip qd for 9 days (reference value: 23 +/- 0.567 %); assay type: organism-based, Ehrlich; design: dose 5 mg/kg, route intraperitoneal; details: in vivo, 216 h
Mus musculus [21] = experiment: Toxicity in human EAC cells xenografted Swiss albino mouse liquid tumor model assessed as change in lymphocyte cell count at 10 mg/kg, ip qd for 9 days (reference value: 23 +/- 0.567 %); assay type: organism-based, Ehrlich; design: dose 10 mg/kg, route intraperitoneal; details: in vivo, 216 h
Mus musculus [22] = experiment: Toxicity in human EAC cells xenografted Swiss albino mouse liquid tumor model assessed as change in neutrophil cell count at 5 mg/kg, ip qd for 9 days (reference value: 73 +/- 1.25 %); assay type: organism-based, Ehrlich; design: dose 5 mg/kg, route intraperitoneal; details: in vivo, 216 h
Mus musculus [23] = experiment: Toxicity in human EAC cells xenografted Swiss albino mouse liquid tumor model assessed as change in neutrophil cell count at 10 mg/kg, ip qd for 9 days (reference value: 73 +/- 1.25 %); assay type: organism-based, Ehrlich; design: dose 10 mg/kg, route intraperitoneal; details: in vivo, 216 h
Mus musculus [24] = experiment: Toxicity in […] xenografted Swiss albino mouse liquid tumor model assessed as change in monocytes cell count at 5 mg/kg, ip qd for 9 days (reference value: 2.4 +/- 0.12 %); assay type: organism-based, Ehrlich; design: dose 5 mg/kg, route intraperitoneal; details: in vivo, 216 h
Mus musculus [25] = experiment: Toxicity in human EAC cells xenografted Swiss albino mouse liquid tumor model assessed as change in monocytes cell count at 10 mg/kg, ip qd for 9 days (reference value: 2.4 +/- 0.12 %); assay type: organism-based, Ehrlich; design: dose 10 mg/kg, route intraperitoneal; details: in vivo, 216 h

SMILES: COc1ccc(-c2c[n+]([O-])c3c(C)noc3c2C(c2ccccc2)c2c(-c3ccc(OC)cc3)c[n+]([O-])c3c(C)noc23)cc1
- IC50 (HeLa): 47.9 µg/mL (≈ 79.8 µM)
- IC50 [1]: 41.7 µg/mL (≈ 69.4 µM)
- IC50 (MCF7): 46 µg/mL (≈ 76.5 µM)

SMILES: Cc1noc2c(C(c3ccccc3)c3c(-c4ccccc4)c[n+]([O-])c4c(C)noc34)c(-c3ccccc3)c[n+]([O-])c12
- IC50 (HeLa): 28.6 µg/mL (≈ 52.9 µM)
- IC50 [1]: 26.6 µg/mL (≈ 49.2 µM)
- IC50 (MCF7): 31.9 µg/mL (≈ 59 µM)
- Activity [2]: 10.41 g
- MST [3]: 16.4 days
- Activity (Mus musculus [4]): 8.08 mg
- Activity [5]: 19.7%
- Activity [6]: 7.61 mL
- Activity [7]: 1.25 mm
- Activity [8]: 4.05 ×10⁷ /ml
- Activity [9]: 7.7 g
- MST [10]: 22.1 days
- Activity (Mus musculus [11]): 9.3 mg
- Activity [12]: 61.31%
- Activity [13]: 4.5 mL
- Activity [14]: 0.94 mm
- Activity [15]: 3.27 ×10⁷ /ml
- Activity (Mus musculus [16]): 3.02 million/mm3
- Activity (Mus musculus [17]): 18.48 ×10³ /mm3
- Activity (Mus musculus [18]): 3.88 million/mm3
- Activity (Mus musculus [19]): 13.92 ×10³ /mm3
- Activity (Mus musculus [20]): 31%
- Activity (Mus musculus [21]): 49%
- Activity (Mus musculus [22]): 54%
- Activity (Mus musculus [23]): 39%
- Activity (Mus musculus [24]): 2%
- Activity (Mus musculus [25]): 1.6%

SMILES: Cc1ccccc1C(c1c(-c2ccccc2)c[n+]([O-])c2c(C)noc12)c1c(-c2ccccc2)c[n+]([O-])c2c(C)noc12
- IC50 (HeLa): 62.4 µg/mL (≈ 113 µM)
- IC50 [1]: 65.1 µg/mL (≈ 117 µM)
- IC50 (MCF7): 60.7 µg/mL (≈ 109 µM)

SMILES: COc1ccccc1C(c1c(-c2ccccc2)c[n+]([O-])c2c(C)noc12)c1c(-c2ccccc2)c[n+]([O-])c2c(C)noc12
- IC50 (HeLa): 65.5 µg/mL (≈ 115 µM)
- IC50 [1]: 51.8 µg/mL (≈ 90.9 µM)
- IC50 (MCF7): 57.3 µg/mL (≈ 101 µM)

SMILES: Cc1noc2c(C(c3ccccc3Cl)c3c(-c4ccccc4)c[n+]([O-])c4c(C)noc34)c(-c3ccccc3)c[n+]([O-])c12
- IC50 (HeLa): 79 µg/mL (≈ 137 µM)
- IC50 [1]: 70.4 µg/mL (≈ 122 µM)
- IC50 (MCF7): 72.1 µg/mL (≈ 125 µM)
